{"data": "Measured values gathered from unrelated publications", "observed": "cell growth or viability", "note": "Lines come from different studies, so protocols differ."}
{"SMILES": "Cc1n[nH]c2ccc3nc(-c4ccc(C(=O)N(C)CCN(C)C)nc4)c4c(c3c12)CCCCC4", "cell line": "MV4-11", "technique": "resazurin", "time": "72 h", "quantity": "GI50", "result": "1100 nM"}
{"SMILES": "OCc1ccc(-c2nn(Cc3cccc(F)c3)c3ccccc23)o1", "cell line": "RBE", "technique": "ATP luminescence", "concentration": "46 µM", "time": "72 h", "quantity": "inhibition", "result": "60%"}
{"SMILES": "CCN(CC)CCNC(=O)c1ccc(-c2nc3ccc4[nH]ncc4c3c3c2CCCC3)cc1", "cell line": "MV4-11", "technique": "resazurin", "time": "72 h", "quantity": "GI50", "result": "440 nM"}
{"SMILES": "OCc1ccc(N(Cc2ccc(F)cc2)Cc2ccc(F)cc2)cc1Cl", "cell line": "RBE", "technique": "ATP luminescence", "concentration": "46 µM", "time": "72 h", "quantity": "inhibition", "result": "78%"}
{"SMILES": "CNCCC(=O)Nc1ccccc1/N=c1\\cc(-c2ccc3nc(N)oc3c2)oc2ccccc12", "cell line": "MDA-MB-468", "technique": "CCK-8", "concentration": "1 µM", "quantity": "inhibition", "result": "40.6%"}
{"SMILES": "CC(=O)OC[C@H]1O[C@@H](n2cnc(N)nc2=O)[C@H](OC(C)=O)[C@@H]1OC(C)=O", "cell line": "HBL1", "technique": "ATP luminescence", "concentration": "0.1 µM", "time": "5 days", "quantity": "viability", "result": "105%"}
{"SMILES": "CCOC(=O)c1ccc(-c2nn(Cc3ccccc3)c3ccccc23)o1", "cell line": "RBE", "technique": "ATP luminescence", "concentration": "46 µM", "time": "72 h", "quantity": "inhibition", "result": "35%"}
{"SMILES": "Cc1n[nH]c2ccc3nc(-c4ccc(C(=O)N(C)CCN(C)C)cc4)c4c(c3c12)CCC(F)(F)C4", "cell line": "MV4-11", "technique": "resazurin", "time": "72 h", "quantity": "GI50", "result": "814 nM"}
{"SMILES": "CC1c2ccccc2CCN1c1ccc(CO)c(Cl)c1 (stereo not shown)", "cell line": "RBE", "technique": "ATP luminescence", "concentration": "46 µM", "time": "72 h", "quantity": "inhibition", "result": "91%"}
{"SMILES": "O=C(Nc1ccc(Cl)cc1)C1CCCN(C(=O)c2cc(C(F)(F)F)cc(C(F)(F)F)c2)C1 (racemic)", "cell line": "HBL1", "technique": "ATP luminescence", "concentration": "1 µM", "time": "5 days", "quantity": "viability", "result": "92.8%"}
{"SMILES": "Cc1n[nH]c2ccc3nc(-c4ccc(C(=O)N(C)CCN(C)C)cn4)c4c(c3c12)CCCCC4", "cell line": "MV4-11", "technique": "resazurin", "time": "72 h", "quantity": "GI50", "result": "713 nM"}
{"SMILES": "COc1ccc2/c(=N/c3ccccc3NC(=O)[C@@H](N)CO)cc(-c3ccc4c(c3)OCCO4)oc2c1", "cell line": "MDA-MB-468", "technique": "CCK-8", "concentration": "1 µM", "quantity": "inhibition", "result": "15.1%"}
{"SMILES": "CCc1nc(C(N)=O)c(Nc2ccc(N3CCC(N4CCN(C)CC4)CC3)c(OC)c2)nc1NC1CCOCC1", "cell line": "MV4-11", "technique": "resazurin", "time": "72 h", "quantity": "GI50", "result": "26 nM"}
{"SMILES": "NCCC(=O)Nc1ccccc1/N=c1\\cc(-c2ccc3oc(N)nc3c2)oc2ccccc12", "cell line": "MDA-MB-468", "technique": "CCK-8", "concentration": "1 µM", "quantity": "inhibition", "result": "59.8%"}
{"SMILES": "CC(=O)ON=C1C=CC(=C(C#N)c2ccccc2)C=C1", "cell line": "human Fibroblast", "technique": "MTT", "time": "72 h", "quantity": "IC50", "result": "19.6 µg/mL"}
{"SMILES": "CCN(Cc1ccccc1)c1ccc(CO)c(Cl)c1", "cell line": "RBE", "technique": "ATP luminescence", "concentration": "46 µM", "time": "72 h", "quantity": "inhibition", "result": "57%"}
{"SMILES": "O=C(Nc1cccc(Br)c1)c1cccc(S(=O)(=O)N2CCCCCC2)c1", "cell line": "HBL1", "technique": "ATP luminescence", "concentration": "0.5 µM", "time": "5 days", "quantity": "viability", "result": "110%"}
{"SMILES": "OCc1ccc(-c2nn(Cc3ccccc3)c3ncccc23)o1", "cell line": "RBE", "technique": "ATP luminescence", "concentration": "46 µM", "time": "72 h", "quantity": "inhibition", "result": "51%"}
{"SMILES": "Cc1n[nH]c2ccc3nc(-c4ccc(C(=O)NCCN(C)C)cc4)c4c(c3c12)CCCCC4", "cell line": "MV4-11", "technique": "resazurin", "time": "72 h", "quantity": "GI50", "result": "98 nM"}
{"SMILES": "NCC(=O)Nc1ccccc1/N=c1\\cc(-c2ccc3c(c2)OCO3)oc2c(N)cccc12", "cell line": "MDA-MB-468", "technique": "CCK-8", "concentration": "1 µM", "quantity": "inhibition", "result": "-4.61%"}
{"SMILES": "C[C@H](Nc1ccc2c(c1)OCCn1cc(N3C(=O)OC[C@H]3C(F)F)nc1-2)C(N)=O", "cell line": "MFE-280", "technique": "ATP luminescence", "time": "5 days", "quantity": "EC50", "result": "42.1 nM"}
{"SMILES": "O=C(/C=C/c1cccc(C(=O)NO)c1)NO", "cell line": "HBL1", "technique": "ATP luminescence", "concentration": "1 µM", "time": "5 days", "quantity": "viability", "result": "37.7%"}
{"SMILES": "Oc1cccc(-c2nc(N3CCOCC3)c3oc4ncccc4c3n2)c1", "cell line": "MDA-MB-468", "technique": "CCK-8", "concentration": "1 µM", "quantity": "inhibition", "result": "2.69%"}
{"SMILES": "CN(C)CCNC(=O)c1ccc(-c2nc3ccc4[nH]ncc4c3c3c2CC(C)(C)CC3)cc1", "cell line": "MV4-11", "technique": "resazurin", "time": "72 h", "quantity": "GI50", "result": "80 nM"}
{"SMILES": "C[C@H](N)C(=O)Nc1ccccc1/N=c1\\cc(-c2ccc3c(c2)OCCO3)oc2c([N+](=O)[O-])cccc12", "cell line": "MDA-MB-468", "technique": "CCK-8", "concentration": "1 µM", "quantity": "inhibition", "result": "1.9%"}
{"SMILES": "OCc1ccc(-c2nn(Cc3ccccc3)c3ccncc23)o1", "cell line": "RBE", "technique": "ATP luminescence", "concentration": "46 µM", "time": "72 h", "quantity": "inhibition", "result": "47%"}
{"SMILES": "O=C(CCCCCCSc1ccc2ccccc2c1)NO", "cell line": "HBL1", "technique": "ATP luminescence", "concentration": "0.1 µM", "time": "5 days", "quantity": "viability", "result": "112%"}
{"SMILES": "O=C(NC1CC1)c1ccc(-c2nc3ccc4[nH]ncc4c3c3c2CCCC3)cc1", "cell line": "MV4-11", "technique": "resazurin", "time": "72 h", "quantity": "GI50", "result": "481 nM"}
{"SMILES": "O=C(CCCCCCC(=O)Nc1ccccc1)NO", "cell line": "HBL1", "technique": "ATP luminescence", "concentration": "0.5 µM", "time": "5 days", "quantity": "viability", "result": "49.7%"}
{"SMILES": "COc1ccc2/c(=N/c3ccccc3NC(=O)[C@@H](N)C(C)(C)C)cc(-c3ccc4c(c3)OCO4)oc2c1", "cell line": "MDA-MB-468", "technique": "CCK-8", "concentration": "1 µM", "quantity": "inhibition", "result": "2.98%"}
{"SMILES": "COC(=O)CNC(=O)C(=O)OC", "cell line": "HBL1", "technique": "ATP luminescence", "concentration": "1 µM", "time": "5 days", "quantity": "viability", "result": "93.3%"}
{"SMILES": "CCN(Cc1cccc(Cl)c1)c1ccc(CO)c(Cl)c1", "cell line": "RBE", "technique": "ATP luminescence", "concentration": "46 µM", "time": "72 h", "quantity": "inhibition", "result": "59%"}
{"SMILES": "O=C(NO)c1ccc(CC(=O)N(CCO)c2ccccc2)cc1", "cell line": "HBL1", "technique": "ATP luminescence", "concentration": "1 µM", "time": "5 days", "quantity": "viability", "result": "107%"}
{"SMILES": "NCCC(=O)Nc1ccccc1/N=c1\\cc(-c2ccc3nc(N)oc3c2)oc2ccccc12", "cell line": "MDA-MB-468", "technique": "CCK-8", "concentration": "1 µM", "quantity": "inhibition", "result": "47.2%"}
